Assay results reported in ChEMBL document CHEMBL1142942, “Polybrominated diphenyl ethers from the Indonesian sponge Lamellodysidea herbacea” (J Nat Prod, 2007).
Values after ≈ are worked out from the molar mass of the structure shown.

Columns and labels:
[1] = test system: Bacillus subtilis; assay: Antibacterial activity against Bacillus subtilis at 0.1ug/disk after 24 hrs by agar-plate diffusion assay; format: functional; conditions: read-out: IZ
Summary of the method: (§1)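 Paper disks loaded with compound (acetone solution), 0.1 to 10 µg/disk, placed on agar plates inoculated with B. subtilis. Incubated 37 °C for 24 h, then read for zones of inhibition. All materials sterilized at 121 °C for 20 min before and after testing.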

[2] = test system: Bacillus subtilis; assay: Antibacterial activity against Bacillus subtilis at 1 ug/disk after 24 hrs by agar-plate diffusion assay; format: functional; conditions: read-out: IZ; summary of the method: as §1
[3] = test system: Bacillus subtilis; assay: Antibacterial activity against Bacillus subtilis at 5 ug/disk after 24 hrs by agar-plate diffusion assay; format: functional; conditions: read-out: IZ; summary of the method: as §1
[4] = test system: Bacillus subtilis; assay: Antibacterial activity against Bacillus subtilis at 10 ug/disk after 24 hrs by agar-plate diffusion assay; format: functional; conditions: read-out: IZ; summary of the method: as §1
[5] = Cytotoxicity against rat NBT-T2 cells by MTT method; format: cell-based
Summary of the method: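 Rat bladder epithelial NBT-T2 cells exposed to compound. Viability read by MTT, and IC50 values derived from it.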

Compound | zone of inhibition at 0.1 µg/disc [1] [mm] | zone of inhibition at 1 µg/disc [2] [mm] | zone of inhibition at 5 µg/disc [3] [mm] | zone of inhibition at 10 µg/disc [4] [mm] | IC50 [5] [µg/mL]
Oc1c(Br)cc(Br)cc1Oc1c(Br)cc(Br)c(Br)c1O | 0 | 7 | 8 | 10 | > 15
COc1c(Br)cc(Br)cc1Oc1c(Br)c(Br)c(Br)c(Br)c1OC | 0 | 0 | 0 | 0 | 
Oc1cc(Br)c(Br)c(Br)c1Oc1cc(Br)cc(Br)c1O | 7 | 10 | 13 | 16 | > 15
Oc1c(Br)cc(Br)cc1Oc1c(O)c(Br)c(Br)c(Br)c1Br | 6 | 7 | 12 | 12 | > 15
COc1cc(Br)c(Br)c(Br)c1Oc1cc(Br)cc(Br)c1OC | 0 | 0 | 0 | 0 | 
Oc1ccc(Br)cc1Oc1c(O)ccc(Br)c1Br | 7 | 13 | 16 | 18 | > 15
COc1c(Br)cc(Br)cc1Oc1c(Br)ccc(Br)c1OC | 0 | 0 | 0 | 0 | 
Oc1c(Br)cccc1Oc1cc(Br)c(Br)c(Br)c1O | 0 | 0 | 8 | 13 | > 15
COc1c(Br)cc(Br)cc1Oc1c(Br)cc(Br)c(Br)c1O | 6 | 11 | 14 | 14 | 
Oc1cc(Br)cc(Br)c1Oc1cc(Br)cc(Br)c1O | 0 | 0 | 16 | 18 | > 15
COc1c(Br)c(Br)c(Br)c(Br)c1Oc1cc(Br)cc(Br)c1O | 0 | 0 | 0 | 0 | 
Oc1ccc(Br)cc1Oc1cc(Br)cc(Br)c1O | 6 | 6 | 8 | 11 | > 15
Oc1ccc(Br)cc1Oc1c(O)c(Br)cc(Br)c1Br | 7 | 8 | 16 | 17 | > 15
COc1cc(Br)c(Br)c(Br)c1Oc1cc(Br)cc(Br)c1O | 0 | 0 | 0 | 0 | 
COc1c(Br)cc(Br)cc1Oc1ccc(Br)cc1Br | 0 | 0 | 0 | 0 | 
COc1ccc(Br)cc1Oc1c(OC)ccc(Br)c1Br | 0 | 0 | 0 | 0 | 
COc1c(Br)cc(Br)cc1Oc1c(O)cc(Br)c(Br)c1Br | 6 | 9 | 10 | 10 | 2.8 (≈ 4.58 µM)
COc1c(Br)cc(Br)cc1Oc1c(Br)cc(Br)c(Br)c1OC | 0 | 0 | 0 | 0 | 
Oc1cc(Br)ccc1Oc1cc(Br)cc(Br)c1O | 0 | 0 | 7 | 13 | 8.5 (≈ 19.4 µM)
COc1cc(Br)cc(Br)c1Oc1cc(Br)cc(Br)c1OC | 0 | 0 | 0 | 0 | 
COc1c(Br)cc(Br)c(Br)c1Oc1cc(Br)cc(Br)c1O | 6 | 7 | 10 | 13 | 
Brc1cc(Br)c2c(c1)Oc1c(Br)c(Br)c(Br)c(Br)c1O2 | 7 | 12 | 13 | 14 | > 15
Oc1c(Br)cc(Br)cc1Oc1c(Br)ccc(Br)c1O | 7 | 13 | 20 | 20 | > 15
COc1c(Br)c(Br)cc(Br)c1Oc1cc(Br)cc(Br)c1O | 6 | 9 | 9 | 9 | 
Oc1ccccc1Oc1c(O)cc(Br)cc1Br | 6 | 8 | 10 | 14 | > 15
COc1c(Br)cc(Br)cc1Oc1c(O)c(Br)c(Br)c(Br)c1Br | 0 | 10 | 10 | 13 | > 15
COc1ccc(Br)cc1Oc1c(Br)c(Br)cc(Br)c1OC | 0 | 0 | 0 | 0 | 
